These results are taken from ChEMBL document CHEMBL1149824, “Tasumatrols U-Z, taxane diterpene esters from Taxus sumatrana” (2008).

In brackets after ≈: the same amount, converted by molar mass. Activity calls are given as the source filed them. The calls are words filed in the database; no cut-off is given here. Bounds are passed on as bounds.

What all share (assay type): functional
What all share (details): for EC50: read-out: ED50 (the source's name)

Assay [1] concerns HEp-2. Briefly: Cytotoxicity against human Hep2 cells by MTT assay. In a few lines:
(§1)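 MTT assay on human tumor cell lines (Hep2/Hepa2 […], WiDr colon, HeLa cervical). ED50 is the concentration of test sample giving a 50% reduction in absorbance relative to untreated cells, in µg/mL. Camptothecin served as positive control.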

Assay [2] concerns WiDr. Briefly: Cytotoxicity against human WiDr cells by MTT assay. In short, it runs like this: as §1
Background: Formazan colour is commonly taken as a measure of viable cells.

The test system of assay [3] is HeLa. Briefly: Cytotoxicity against human HeLa cells by MTT assay. In short, it runs like this: as §1

Take `CC(=O)OC[C@@]12C([C@H](OC(=O)c3ccccc3)[C@]34CCC(C)=C3[C@@]1(O)C(=O)OC4(C)C)[C@]1(OC(C)=O)CO[C@@H]1C[C@@H]2O` (stereo partly specified): the result in assay [1], in assay [2] and in assay [3] was inactive.
As to `CC(=O)O[C@@]12CO[C@@H]1C[C@H](O)[C@@]13COC(=O)[C@]1(O)C1=C(C)CC[C@@]1(C(C)(C)O)[C@@H](OC(=O)c1ccccc1)C32` (stereo partly specified) [TASUMATROL Y], the results for the EC50 in assay [1], in assay [2] and in assay [3] were 3.5 µg/mL (≈ 6.45 µM), above 5 µg/mL and above 5 µg/mL, respectively.
In the case of `CC(=O)O[C@H]1C[C@H]2[C@@H](O)/C=C3\C[C@](C)(C(=O)[C@H](O)C(=C1C)C2(C)C)[C@@H](OC(C)=O)C[C@@H]3O`, the result in assay [1], in assay [2] and in assay [3] was inactive.
On to `CC(=O)O[C@H]1C[C@H]2OC[C@@]2(OC(C)=O)C2[C@H](OC(=O)c3ccccc3)[C@]3(C(C)(C)O)C[C@H](O)C(C)=C3[C@@]3(O)C(=O)OC[C@]213` (stereo partly specified), for which the outcome in assay [1], in assay [2] and in assay [3] was inactive.
Consider `CC(=O)OC[C@@]12C([C@H](OC(=O)c3ccccc3)[C@]34C[C@H](O)C(C)=C3[C@@]1(O)C(=O)OC4(C)C)[C@]1(OC(C)=O)CO[C@@H]1C[C@@H]2O` (stereo partly specified), for which the result in assay [1], in assay [2] and in assay [3] was inactive.
In the case of `CC[C@@]1(O)C(=O)OCc2c1cc1n(c2=O)Cc2cc3ccccc3nc2-1` [CAMPTOTHECIN], the results for the EC50 in assay [1], in assay [2] and in assay [3] were 0.02 µg/mL (≈ 0.0574 µM), 0.07 µg/mL (≈ 0.201 µM) and 0.19 µg/mL (≈ 0.545 µM), respectively.
With `CC1=C2[C@@]3(O)C(=O)OC(C)(C)[C@]2(CC1)[C@@H](O)C1[C@](O)(CO)[C@@H](OC(=O)c2ccccc2)C[C@H](O)[C@]13C` (stereo partly specified), the result in assay [1], in assay [2] and in assay [3] was inactive.
